Measurements published in ChEMBL document CHEMBL1148092, “Novel Ca(2+)-ATPase inhibitors from the dried root tubers of Polygonum Multiflorum” (J Nat Prod, 1994).
Active and inactive are the calls of the source. No cut-off for these calls is given here.

Columns and labels:
Type in all cases: cell-based
[1] = species on record: Homo sapiens; test: Inhibition of Mg2+ ATPase activity in human red blood cells at 200 uM by spectrophotometry
Method in brief: (§1)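 Mg2+-ATPase was assayed with calmodulin-depleted human erythrocyte membranes (2.5 mg/ml) at 37° for 1 h, without added CaCl2, in 65 mM KCl, 20 mM K-HEPES, 5 mM MgCl2, 0.1 μM calmodulin and 0.1 mM EGTA. Compounds in DMSO (2.5% final) were added before starting with 2 mM ATP (pH 7.4). Liberated phosphate was measured spectrometrically, in duplicate.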

[2] = species on record: Homo sapiens; test: Inhibition of Ca2+ ATPase activity in human red blood cells at 50 uM by spectrophotometry
Method in brief: (§2)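 Calmodulin-depleted membranes from human packed erythrocytes (2.5 mg/ml) were incubated for 1 h at 37° in 65 mM KCl, 20 mM K-HEPES, 5 mM MgCl2, 50 μM CaCl2 (50.4 μM free Ca2+), 0.1 μM calmodulin and 0.1 mM EGTA. Test agents in DMSO (2.5% final) were added before 2 mM ATP (pH 7.4). Released phosphate was read spectrometrically, Mg2+-ATPase activity was subtracted, and assays were run in duplicate.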

[3] = species on record: Homo sapiens; test: Inhibition of Mg2+ ATPase activity in human red blood cells at 25 uM by spectrophotometry; method in brief: as §1
[4] = species on record: Homo sapiens; test: Inhibition of Ca2+ ATPase activity in human red blood cells at 800 uM by spectrophotometry; method in brief: as §2
[5] = Inhibition of Ca2+ ATPase activity in human red blood cells by spectrophotometry; method in brief: as §2
[6] = species on record: Homo sapiens; test: Inhibition of Mg2+ ATPase activity in human red blood cells at 50 uM by spectrophotometry; method in brief: as §1
[7] = species on record: Homo sapiens; test: Inhibition of Ca2+ ATPase activity in human red blood cells at 200 uM by spectrophotometry; method in brief: as §2
[8] = species on record: Homo sapiens; test: Inhibition of Mg2+ ATPase activity in human red blood cells at 100 uM by spectrophotometry; method in brief: as §1
[9] = species on record: Homo sapiens; test: Inhibition of Ca2+ ATPase activity in human red blood cells at 400 uM by spectrophotometry; method in brief: as §2
[10] = species on record: Homo sapiens; test: Inhibition of Ca2+ ATPase activity in human red blood cells at 1600 uM by spectrophotometry; method in brief: as §2
[11] = species on record: Homo sapiens; test: Inhibition of Mg2+ ATPase activity in human red blood cells at 1600 uM by spectrophotometry; method in brief: as §1
[12] = species on record: Homo sapiens; test: Inhibition of Ca2+ ATPase activity in human red blood cells at 100 uM by spectrophotometry; method in brief: as §2
[13] = species on record: Homo sapiens; test: Inhibition of Mg2+ ATPase activity in human red blood cells at 400 uM by spectrophotometry; method in brief: as §1
[14] = species on record: Homo sapiens; test: Inhibition of Ca2+ ATPase activity in human red blood cells at 25 uM by spectrophotometry; method in brief: as §2
[15] = species on record: Homo sapiens; test: Inhibition of Mg2+ ATPase activity in human red blood cells at 800 uM by spectrophotometry; method in brief: as §1

Row | SMILES | inhibition [1] | inhibition [2] | inhibition [3] | inhibition [4] | IC50 [5] | inhibition [6] | inhibition [7] | inhibition [8] | inhibition [9] | inhibition [12] | inhibition [14] | inhibition [15] | Activity [10] | also measured
1 | OC[C@H]1O[C@@H](Oc2c(O)cc(O)cc2/C=C/c2ccc(O)cc2)[C@H](O)[C@@H](O)[C@@H]1O | 41% | 8% | 14% | 95% | 240 µM | 25% | 44% | 28% | 70% | 15% | 8% | 62% | – | inhibition [10]: 98%; inhibition [11]: 75%; inhibition [13]: 56%
2 | COc1ccc(/C=C/c2cc(O)cc(O[C@@H]3O[C@H](CO)[C@@H](O)[C@H](O)[C@H]3O)c2)cc1O | – | – | – | – | – | – | – | – | – | – | – | – | inactive | –
3 | Cc1cc(O)c2c(c1)C(=O)c1cc(O)cc(O)c1C2=O | – | – | – | – | – | – | – | – | – | – | – | – | inactive | –
4 | Cc1cc(O)c2c(c1)C(=O)c1cccc(O)c1C2=O | – | – | – | – | – | – | – | – | – | – | – | – | inactive | –
5 | O=C(O)c1cc(O)c2c(c1)C(=O)c1cccc(O)c1C2=O | – | – | – | – | – | – | – | – | – | – | – | – | inactive | –
6 | OC[C@H]1O[C@@H](Oc2cc(O)cc(O)c2/C=C/c2ccc(O)cc2)[C@H](O)[C@@H](O)[C@@H]1O | – | – | – | – | – | – | – | – | – | – | – | – | – | Activity [1]: inactive; Activity [2]: inactive; Activity [3]: inactive; Activity [6]: inactive; Activity [7]: inactive; Activity [8]: inactive; Activity [12]: inactive; Activity [14]: inactive
7 | CCC/C=C1/OC(=O)C2=C1CC[C@H](O)[C@H]2O (relative stereo) | 32% | 3% | 21% | 87% | 260 µM | 13% | 36% | 32% | 72% | 8% | 0% | 71% | – | inhibition [10]: 94%; inhibition [11]: 82%
8 | CCC/C=C1/OC(=O)C2=C1CC[C@H](O)[C@@H]2O (relative stereo) | 52% | 0% | 0% | 90% | 160 µM | 17% | 62% | 36% | 79% | 27% | 0% | 85% | – | inhibition [13]: 67%
